Data published in ChEMBL document CHEMBL1132767, “Design and synthesis of piperidinyl piperidine analogues as potent and selective M2 muscarinic receptor antagonists” (Bioorg Med Chem Lett, 2000).
pKi: −log10 of the molar value.

Assays:
[1] = target: Muscarinic acetylcholine receptor M3 (Homo sapiens, UniProt P20309); test: Binding affinity against Muscarinic acetylcholine receptor M3 expressed in CHO-K1 cells; type: cell-based
Method in brief: (§1)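 Competition binding against 180 pM [³H]QNB in 10 mM potassium phosphate buffer, pH 7.4, containing 1% DMSO and 0.4% methylcellulose. Incubated 120 min at room temperature to equilibrium. Bound and free label separated by filtration. Nonspecific binding defined with 0.5 mM atropine. Protein adjusted to give 700–1500 cpm specific binding. [³H]QNB Kd for each subtype from saturation binding over 5–2500 pM.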

[2] = target: T1, Muscarinic acetylcholine receptor M2 (Homo sapiens, UniProt P08172); test: Binding affinity against Muscarinic acetylcholine receptor M2 stably expressed in CHO-K1 cells.; type: cell-based; method in brief: as §1
T1 sequence (P08172 whole entry): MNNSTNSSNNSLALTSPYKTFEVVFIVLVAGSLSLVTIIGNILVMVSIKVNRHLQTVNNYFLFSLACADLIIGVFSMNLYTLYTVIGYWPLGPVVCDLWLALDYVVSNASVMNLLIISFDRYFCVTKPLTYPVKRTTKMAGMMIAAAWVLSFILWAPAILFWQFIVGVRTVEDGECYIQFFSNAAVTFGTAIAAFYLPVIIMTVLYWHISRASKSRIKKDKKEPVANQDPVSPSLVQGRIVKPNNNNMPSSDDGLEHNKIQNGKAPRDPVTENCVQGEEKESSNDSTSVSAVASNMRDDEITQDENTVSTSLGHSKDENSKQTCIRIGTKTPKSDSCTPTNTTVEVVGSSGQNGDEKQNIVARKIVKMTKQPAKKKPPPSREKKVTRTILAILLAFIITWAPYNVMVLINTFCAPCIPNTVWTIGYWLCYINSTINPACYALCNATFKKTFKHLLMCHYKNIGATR

[3] = target: T2, Muscarinic acetylcholine receptor M1 (Homo sapiens, UniProt P11229); test: Binding affinity against Muscarinic acetylcholine receptor M1 expressed in CHO-K1 cells; type: cell-based; method in brief: as §1
T2 sequence (P11229 whole entry): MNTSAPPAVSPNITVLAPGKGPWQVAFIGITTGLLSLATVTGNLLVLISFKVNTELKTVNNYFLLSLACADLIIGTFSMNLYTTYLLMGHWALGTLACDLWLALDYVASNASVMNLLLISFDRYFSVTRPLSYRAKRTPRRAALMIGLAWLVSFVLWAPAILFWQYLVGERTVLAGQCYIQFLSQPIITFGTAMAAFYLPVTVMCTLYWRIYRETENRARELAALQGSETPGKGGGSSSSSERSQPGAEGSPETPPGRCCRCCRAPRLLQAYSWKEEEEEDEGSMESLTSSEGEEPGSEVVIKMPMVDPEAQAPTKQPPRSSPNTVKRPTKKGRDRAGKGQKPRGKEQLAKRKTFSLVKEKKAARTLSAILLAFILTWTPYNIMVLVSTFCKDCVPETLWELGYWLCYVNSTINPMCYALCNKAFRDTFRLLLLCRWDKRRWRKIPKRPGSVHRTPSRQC

[4] = target: Muscarinic acetylcholine receptors; M2 & M3 (Homo sapiens) (UniProt P20309+P08172); test: Binding affinity towards M3 receptor compared to M2 receptor.; type: protein assay
[5] = target: Muscarinic acetylcholine receptors; M1 & M2 (Homo sapiens) (UniProt P11229+P08172); test: Binding affinity towards M1 receptor compared to M2 receptor.; type: protein assay

Chain of Muscarinic acetylcholine receptor M3 (P20309 whole entry): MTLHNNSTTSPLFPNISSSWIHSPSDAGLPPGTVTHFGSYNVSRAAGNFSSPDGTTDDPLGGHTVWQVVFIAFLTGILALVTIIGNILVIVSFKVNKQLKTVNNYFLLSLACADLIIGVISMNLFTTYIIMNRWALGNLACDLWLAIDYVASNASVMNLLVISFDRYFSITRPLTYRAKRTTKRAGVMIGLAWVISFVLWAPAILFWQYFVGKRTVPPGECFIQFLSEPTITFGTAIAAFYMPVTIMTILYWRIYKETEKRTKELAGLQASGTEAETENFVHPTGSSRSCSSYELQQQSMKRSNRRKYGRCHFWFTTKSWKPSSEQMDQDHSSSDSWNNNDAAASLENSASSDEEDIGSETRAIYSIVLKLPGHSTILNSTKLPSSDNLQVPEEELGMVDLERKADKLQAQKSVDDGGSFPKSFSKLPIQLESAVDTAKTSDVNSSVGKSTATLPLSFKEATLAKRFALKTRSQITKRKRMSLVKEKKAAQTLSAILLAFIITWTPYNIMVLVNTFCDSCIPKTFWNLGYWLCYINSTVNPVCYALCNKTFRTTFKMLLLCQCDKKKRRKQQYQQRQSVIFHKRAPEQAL
Chain of Muscarinic acetylcholine receptors; M2 & M3 (Homo sapiens) (P20309 whole entry, looked up, one chain of several): as the sequence (P20309 whole entry) above

Row | pKi [1] | pKi [2] | pKi [3] | Selectivity [4] | Selectivity [5] | SMILES
1 | 6.92 | 9.42 | 7.38 | 324 | 111 | C=C(c1ccc(S(=O)(=O)c2ccc(OC)cc2)cc1)C1CCN(C2CCN(C(=O)CCC)CC2)CC1
2 |  | 9.52 |  |  | 35 | C=C(c1ccc(S(=O)(=O)c2ccc(OC)cc2)cc1)C1CCN(C2CCN(C(=O)OCC(C)C)CC2)CC1
3 |  | 9.44 |  | 558 | 104 | C=C(c1ccc(S(=O)(=O)c2ccc(OC)cc2)cc1)C1CCN(C2CCN(S(=O)(=O)c3ccccc3)CC2)CC1
4 |  | 9.34 |  | 382 | 162 | C=C(c1ccc(S(=O)(=O)c2ccc(OC)cc2)cc1)C1CCN(C2CCN(S(=O)(=O)CC)CC2)CC1
5 |  | 9.00 |  | 55 | 61 | C=C(c1ccc(S(=O)(=O)c2ccc(OC)cc2)cc1)C1CCN(C2CCN(C(=O)OC)CC2)CC1
6 | 8.00 | 9.54 | 7.59 | 35 | 89 | C=C(c1ccc(S(=O)(=O)c2ccc(OC)cc2)cc1)C1CCN(C2CCN(S(=O)(=O)CCC)CC2)CC1
7 |  | 8.42 |  | 13 | 16 | C=C(c1ccc(S(=O)(=O)c2ccc(OC)cc2)cc1)C1CCN(C2CCN(C(=O)CC)CC2)CC1
8 | 8.43 | 9.96 | 8.19 | 34 | 59 | C=C(c1ccc(S(=O)(=O)c2ccc(OC)cc2)cc1)C1CCN(C2CCN(C(=O)OCC)CC2)CC1
9 |  | 8.84 |  | 54 | 23 | C=C(c1ccc(S(=O)(=O)c2ccc(OC)cc2)cc1)C1CCN(C2CCN(S(=O)(=O)Cc3ccccc3)CC2)CC1
10 |  | 9.39 |  |  | 36 | C=C(c1ccc(S(=O)(=O)c2ccc(OC)cc2)cc1)C1CCN(C2CCN(C(=O)OC(C)C)CC2)CC1
11 |  | 8.52 |  | 48 | 32 | C=C(c1ccc(S(=O)(=O)c2ccc(OC)cc2)cc1)C1CCN(C2CCN(C(=O)Cc3ccccc3)CC2)CC1
12 |  | 8.66 |  | 40 | 53 | C=C(c1ccc(S(=O)(=O)c2ccc(OC)cc2)cc1)C1CCN(C2CCN(C(=O)C(C)C)CC2)CC1
13 |  | 9.59 |  | 260 | 262 | C=C(c1ccc(S(=O)(=O)c2ccc(OC)cc2)cc1)C1CCN(C2CCN(C(=O)C3CC3)CC2)CC1
14 |  | 9.80 |  | 440 | 198 | C=C(c1ccc(S(=O)(=O)c2ccc(OC)cc2)cc1)C1CCN(C2CCN(S(=O)(=O)C(C)C)CC2)CC1
15 | 8.47 | 8.94 | 8.04 | 3 | 8 | C=C(c1ccc(S(=O)(=O)c2ccc(OC)cc2)cc1)C1CCN(C2CCNCC2)CC1
16 |  | 9.23 |  | 40 | 69 | C=C(c1ccc(S(=O)(=O)c2ccc(OC)cc2)cc1)C1CCN(C2CCN(C(=O)OCCC)CC2)CC1
17 |  | 9.42 |  | 405 | 150 | C=C(c1ccc(S(=O)(=O)c2ccc(OC)cc2)cc1)C1CCN(C2CCN(S(=O)(=O)CCCC)CC2)CC1
18 |  | 9.35 |  |  | 24 | C=C(c1ccc(S(=O)(=O)c2ccc(OC)cc2)cc1)C1CCN(C2CCN(C(=O)OCc3ccccc3)CC2)CC1
19 |  | 9.46 |  |  | 28 | C=C(c1ccc(S(=O)(=O)c2ccc(OC)cc2)cc1)C1CCN(C2CCN(C(=O)OCCCC)CC2)CC1
20 |  |  |  | 3 | 16 | C=C(c1ccc(S(=O)(=O)c2ccc(OC)cc2)cc1)C1CCN(C2CCCCC2)CC1
